Screening results as filed in PubChem.
DAGLB inhibitor = diacylglycerol lipase beta (human) inhibition. AID 504411. HEK293T DAGLB membrane lysate, EnzChek fluorogenic substrate. Q8NCG7. inhibition, % at 5.17 µM. 340,000 tested, 0.059% active; in the data active means inhibition above about 34%;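 further: 0% = enzyme with vehicle and 100% = wells lacking enzyme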
PLC-beta3 inh = blocks human PLC-beta3 enzyme activity | Q01970 | Purified PLC-beta3, fluorogenic substrate, fluorescence | inhibition, % at 12.2 µM | 370,000 tested, 0.18% active | AID 720704; in the data active means inhibition above about 11%;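 further: 0% = median of compound wells on plate and 100% = full blocker control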
HGIII-sPLA2 inh = Inhibits HGIII-sPLA2 liposome hydrolysis, primary screen; Q9NZ20; QFRET BODIPY PC-A2 liposome hydrolysis, fluorescence; inhibition, % at 12.2 µM; 370,000 tested, 0.56% active;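 active means inhibition above mean plus 3 SD of compounds lying within the high and low control bounds, cut at about 19% in these data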;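 further: 0% = median of test compound wells and 100% = no enzyme DMSO wells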
Target sequence (Q9NZ20 whole entry, looked up): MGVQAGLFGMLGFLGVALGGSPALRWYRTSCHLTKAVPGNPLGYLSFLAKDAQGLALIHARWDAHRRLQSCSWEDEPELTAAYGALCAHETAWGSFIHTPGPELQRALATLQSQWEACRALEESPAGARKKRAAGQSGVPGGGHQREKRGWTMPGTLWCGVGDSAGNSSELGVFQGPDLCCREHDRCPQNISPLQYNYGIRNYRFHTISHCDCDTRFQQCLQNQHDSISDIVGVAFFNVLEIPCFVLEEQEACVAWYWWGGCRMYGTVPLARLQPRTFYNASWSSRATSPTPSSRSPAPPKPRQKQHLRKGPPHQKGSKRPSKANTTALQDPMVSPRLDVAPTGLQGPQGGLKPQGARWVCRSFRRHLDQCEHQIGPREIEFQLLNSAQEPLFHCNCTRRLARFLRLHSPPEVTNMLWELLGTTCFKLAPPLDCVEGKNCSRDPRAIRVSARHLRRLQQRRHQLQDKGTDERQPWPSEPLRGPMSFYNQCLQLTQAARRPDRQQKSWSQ
TbMetRS inhib = blocks T. brucei methionyl-tRNA synthetase activity; AID 624268; purified T. brucei MetRS, ATP depletion, Kinase-Glo luminescence; 360,000 tested, 0.4% active; inhibition, % at 11.9 µM;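 active means inhibition above a per-plate cutoff of the control wells' mean inhibition plus 3 SD, cut at about 5.5% in these data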;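 further: 0% = DMSO wells median and 100% = median of wells with control inhibitor compound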
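Dosing: 11.9 µM compound single dose, 0.9% DMSO; Assay system: purified T. brucei MetRS enzyme; Measured by: Kinase-Glo luciferase luminescence reporting remaining unconsumed ATP; Schedule: 15 min plus 2 h at 25 °C.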
PLCg1 inh = PLC-gamma1 (human) inhibition, primary screen; purified PLC-gamma1, fluorogenic substrate, fluorescence; inhibition, % at 12.2 µM; 370,000 tested, 0.84% active; in the data active means inhibition above about 9.5%
DAGLB confirm = DAGLB (human) inhibition, confirmation screen. HEK293T DAGLB membrane lysate, EnzChek fluorogenic substrate. 190 tested, 73% active. AID 504445. inhibition, % at 5.17 µM. shares compounds with DAGLB inhibitor;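 active means mean inhibition over triplicate wells above a set limit taken from the primary lipase screen, cut at about 34% in these data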;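 further: 0% = DAGLB with DMSO and 100% = wells lacking DAGLB enzyme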
Numbers without * were called inactive; i = inactive; / = no result shown. The list is not random: actives were taken first. Their share in the collection is about 1.9%.

SMILES | DAGLB inhibitor | PLC-beta3 inh | HGIII-sPLA2 inh | TbMetRS inhib | PLCg1 inh | DAGLB confirm
O=C(OCc1cn(Cc2cccc(Cl)c2)nn1)N1CCOCC1 | / | 1 | 4 | / | 0 | /
COc1cc(C=NNc2ccc(S(=O)(=O)Nc3ccccc3C(=O)O)cc2[N+](=O)[O-])ccc1O | 39* | 1 | -20 | 0 | -45 | 50*
C#CCNc1cccc2c1S(=O)(=O)N[C@H](C)CO2 | / | -5 | 2 | / | -6 | /
CN(NC(=O)NN(C)C(=O)c1ccccc1)C(=O)c1ccccc1 | 1 | 3 | -5 | -1 | 5 | /
COc1cc(/C=C2/C(=O)NN(c3ccc(C)c(Cl)c3)C2=O)cc([N+](=O)[O-])c1O | 39* | -6 | -5 | 1 | 3 | 38*
COc1ccccc1N=Nc1nc(-c2ccccc2)c(-c2ccccc2)[nH]1 | 40* | 7 | 16 | 1 | 3 | 50*
COc1ccc2nc(-n3c(O)c(C4=c5ccccc5=NC4=O)[nH]c3=S)sc2c1 | 52* | 2 | 2 | -1 | 4 | 80*
Cc1cc(C)c(Nc2cc(S(=O)(=O)O)c(N)c3c2C(=O)c2ccccc2C3=O)c(C)c1 | 80* | 6 | -42 | -1 | 6 | 86*
Cc1cccc(C2=CC(=O)CC(C)(C)C2=O)c1 | / | 1 | -3 | / | 2 | /
COc1cccc(C(=O)NNc2c3ccccc3nc3ccccc23)c1 | 45* | -68 | 12 | 0 | -49 | 44*
C=CCCC1CN(Cc2ccc(OC)cc2)S(=O)(=O)c2c(cccc2N2CCCCC2)O1 (stereo not given) | / | -1 | 16 | / | 1 | /
Cn1c(SCc2ccccn2)nnc1-c1cnccn1 | -7 | -2 | 0 | 1 | 3 | /
CC(=O)OC[C@H]1O[C@H](C#Cc2ccc(C(C)(C)C)cc2)C=C[C@H]1OC(=O)Nc1ccccc1 | / | 3 | -13 | / | -1 | /
COc1cc(N=Nc2ccc(Br)cc2)cc(C=O)c1O | 38* | 2 | -3 | 0 | 3 | 28
Cc1ccc(S(=O)(=O)N2CC[C@@]3(Cc4ccccc4)Cc4ccccc4C[C@@H]23)cc1 | / | 3 | -6 | / | 5 | /
COC(=O)c1ccc(=O)c2nc3/c(=C/O)c(O)cc(=O)c3[nH]c12 | -1 | 8 | 6 | 0 | 11* | /
COc1ccc(S(=O)(=O)N2CCOCC2)cc1N=Nc1sc(N)nc1-c1ccccc1 | 56* | 2 | 7 | -1 | -1 | 92*
CC(=O)Nc1ccc(C=NNc2ccc(S(=O)(=O)Nc3ccccc3C(=O)O)cc2[N+](=O)[O-])cc1 | 37* | 2 | -20 | 0 | 11* | 56*
CC(C=NN=C1C(=O)Nc2ccccc21)=Cc1ccccc1 | / | -8 | -11 | / | -8 | /
COc1ccc(C(C(=O)N(C)C2CCCC2)N(Cc2ccc(F)cc2)C(=O)c2ncn[nH]2)cc1OC (stereo not given) | / | -2 | -3 | / | -1 | /
C=CCN(C(=O)CNC(=O)c1ccco1)C(C(=O)NC1CCCCC1)c1ccccc1 (stereo not given) | 1 | 0 | -3 | 0 | 5 | /
O=C(NCCSCc1c(F)cccc1Cl)Nc1ccccc1 | -12 | / | / | 7.8* | / | /
Cc1ccccc1NC1=C(Cl)C(=O)OC1OC(=O)c1ccco1 (stereo not given) | 36* | 5 | -16 | -1 | 4 | 31
CC(C)C(=O)NC(c1cccs1)c1cc([N+](=O)[O-])c2cccnc2c1O (stereo not given) | 36* | / | / | 0 | / | 20
CCOC(=O)c1ccc(N=CC2=C(O)CC(C)(C)CC2=O)cc1 | -1 | -1 | 3 | -1 | -1 | /
SMILES | DAGLB inhibitor | PLC-beta3 inh | HGIII-sPLA2 inh | TbMetRS inhib | PLCg1 inh | DAGLB confirm
CN(C)c1ccc(N=Nc2ccc(S(N)(=O)=O)cc2)cc1 | 39* | -3 | 8 | 1 | 1 | 39*
O=[N+]([O-])c1ccc(N2CCN(c3ccc(F)cc3)CC2)cc1 | 55* | -5 | -1 | -1 | -1 | 99*
CCCN(CCC)C(=S)NC(=O)c1ccc(Cl)cc1Cl | 2 | 8 | 10 | 0 | 13* | /
Brc1ccc(N/N=C(/N=Nc2nn[nH]n2)c2ccccc2)cc1 | 46* | -1 | -12 | -1 | 5 | 78*
COC(=O)c1cc2c(-c3ccccc3)cc3ccccn3c-2c1C(=O)OC | 37* | -79 | 3 | -2 | -61 | 30
C#CCNC(=O)C[C@H]1C[C@@]2(C(=O)OC)C(=C[C@H](C(C)(C)C)O[C@@H]2C)N(CCC2=CCCCC2)C1=O | / | -3 | 7 | / | 0 | /
C#CCNC(=O)C[C@H]1C[C@@]2(C(=O)OC)C(=C[C@H](COCc3ccccc3)O[C@@H]2C)N(Cc2ccc3c(c2)OCO3)C1=O | / | 0 | 2 | / | -1 | /
Nc1[nH]n(-c2ccccc2)c(=O)c1N=Nc1ccc(F)cc1 | / | 4 | 10 | / | 0 | /
CCOc1ccc(Nc2nnc(SCc3nc4ccccc4c(=O)[nH]3)s2)cc1 | 60* | -23 | 8 | 0 | -10 | 74*
CCOC(=O)N(C)C[C@H]1OCc2cnnn2CCCC(=O)N([C@H](C)CO)C[C@@H]1C | / | 0 | 11 | / | -1 | /
CCN(Cc1ccccc1)c1ccc(N=Nc2nn(C)c(C)c2[N+](=O)[O-])cc1 | 59* | 4 | 7 | 0 | 4 | 56*
CCCC[C@H]1C2CC(OC(=O)Nc3ccc(F)cc3)C(C2)[C@H]2CCCCN21 (stereo not given in full) | / | 0 | 0 | / | 0 | /
Cc1[nH]c2ccccc2c1-c1csc(N)n1 | -1 | -14 | 2 | 0 | -9 | /
O=C(NCCc1csc(-c2cccnc2)n1)c1cccc(Cl)c1 | 0 | -4 | 0 | -2 | 0 | /
Nc1nc(-c2ccco2)nn1C(=O)c1ccccc1 | 2 | 2 | 1 | -1 | -1 | /
COc1cc(NC(=O)C2CCCN(S(=O)(=O)c3ccc(C)c(C)c3)C2)cc(OC)c1 (stereo not given) | / | 3 | -39 | / | 1 | /
C=CCn1c(O)c(C2=c3ccccc3=NC2=O)sc1=Nc1ccc(O)cc1 | 36* | -1 | -1 | 0 | 3 | 34
COc1ccc(-c2cc(NC(=O)Cc3c[nH]c4ccccc34)ccc2Nc2cccnc2)cc1F | / | -2 | -24 | / | 2 | /
COc1cc(/C=N/Nc2ccccc2[N+](=O)[O-])cc(OC)c1O | 39* | 5 | -6 | 0 | 5 | 49*
O=[N+]([O-])c1cccc2ccc(/C=C/c3ccc(Cl)cc3)nc12 | -7 | 2 | 2 | -1 | 5 | /
CCN(CCCNc1cc2c(c(N)c1S(=O)(=O)O)C(=O)c1ccccc1C2=O)c1ccccc1 | 36* | -12 | -15 | 0 | -7 | 39*
